Active and inactive are the calls of the source.
Tests used:
[1] = molecular target: T1, L-lactate dehydrogenase A chain (Homo sapiens, UniProt P00338); assay: Binding affinity to human His-tagged LDHA by SPR analysis
How it was run: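 SPR on a Mass-1 instrument gave K_D and k_off. Residence time τ was calculated as 1/k_off (s⁻¹).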

MIA PaCa-2 = assay: Cytotoxicity against human MIA PaCa-2 cells assessed as reduction in cell viability after 48 hrs by CellTiter-Glo assay; type: functional, cell-based; settings: MIA PaCa-2, 48 h
[2] = molecular target: T1, L-lactate dehydrogenase A chain; assay: Inhibition of GS[HiBiT]GS-tagged LDHA (unknown origin) expressed in HEK-293T cells measured after 1 hr by […]; type: cell-based
How it was run: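 HEK293T cells were transiently transfected for 24 h with CMV-driven LDHA carrying a C-terminal GS[HiBiT]GS tag, then reseeded at 2500 cells/well in DPBS with Ca/Mg and 1 g/L glucose. […] Cells were lysed with NP40, and 11S (100 nM final) plus furimazine was added.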

[3] = molecular target: T1, L-lactate dehydrogenase A chain; assay: Inhibition of LDHA in human MIA PaCa-2 cells assessed as decrease in lactate production incubated for 2 hrs by lactate oxidase-coupled fluorescence based assay; type: cell-based
[4] = molecular target: T1, L-lactate dehydrogenase A chain; assay: Inhibition of LDHA in human A673 cells assessed as decrease in lactate production incubated for 2 hrs by lactate oxidase-coupled fluorescence based assay; type: cell-based
[5] = molecular target: L-lactate dehydrogenase B chain (Homo sapiens) (UniProt P07195); assay: Inhibition of recombinant human LDHB using sodium pyruvate as substrate preincubated for 5 mins followed by diaphorase/resazurin addition and measured after 20 mins by fluorescence based assay
Sequence of L-lactate dehydrogenase B chain (Homo sapiens) (P07195 2-334 limits assumed): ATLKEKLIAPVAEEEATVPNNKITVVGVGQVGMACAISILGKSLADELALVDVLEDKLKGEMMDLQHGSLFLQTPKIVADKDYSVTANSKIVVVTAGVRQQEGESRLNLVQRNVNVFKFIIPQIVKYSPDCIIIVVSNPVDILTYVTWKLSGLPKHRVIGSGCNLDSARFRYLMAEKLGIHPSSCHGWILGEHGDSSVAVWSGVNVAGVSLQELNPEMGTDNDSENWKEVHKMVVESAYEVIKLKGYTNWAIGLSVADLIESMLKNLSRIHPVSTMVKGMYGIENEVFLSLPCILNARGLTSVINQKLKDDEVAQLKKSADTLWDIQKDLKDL

A673 = assay: Cytotoxicity against human A673 cells assessed as reduction in cell viability after 48 hrs by CellTiter-Glo assay; type: functional, cell-based; settings: A673, 48 h
Sus scrofa = species on record: Sus scrofa; assay: Inhibition of porcine heart MDH using malic acid as substrate preincubated for 10 mins followed by substrate addition and measured after 5 mins by resazurin based fluorescence based assay; settings: time 15.0 min
[6] = molecular target: T1, L-lactate dehydrogenase A chain; assay: Inhibition of recombinant human LDHA using sodium pyruvate as substrate preincubated for 5 mins followed by diaphorase/resazurin addition and measured after 20 mins by fluorescence based assay
[7] = Cmax in CD-1 mouse at 50 mg/kg, po and measured up to 24 hrs by LC/MS-MS analysis; type: ADME, organism-based; design: route oral, dose 50 mg/kg, time <=24; settings: in vivo
How it was run: (§1)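 Male CD1 mice, about 6–8 weeks old and 20–30 g, were dosed PO at 40 or 50 mg/kg in 0.1 M NaOH in PBS, pH 7–8.5, prepared the same day. Three mice per cohort. Dorsal metatarsal vein blood was collected into heparin at 15, 30 min and 1, 2, 4, 8, 12, 24 h. Plasma was spun at 4 °C, frozen at –75 °C and quantified by LC–MS/MS.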

[8] = Cmax in CD-1 mouse at 10 mg/kg, iv and measured up to 24 hrs by LC/MS-MS analysis; type: ADME, organism-based; design: route intravenous, dose 10 mg/kg, time <=24; settings: in vivo
How it was run: (§2)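 Male CD1 mice, about 6–8 weeks old and 20–30 g, received 10 mg/kg IV in 0.1 M NaOH in PBS adjusted to pH 7–8.5, made fresh on the day of dosing. Three mice per cohort. Blood was taken from the dorsal metatarsal vein at 5, 15, 30 min and 1, 2, 4, 8, 12, 24 h into heparin tubes. Plasma was spun at 4 °C, stored at –75 °C and analysed by LC–MS/MS. For IV dosing Cmax = C0.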

[9] = AUClast in CD-1 mouse at 50 mg/kg, po and measured up to 24 hrs by LC/MS-MS analysis; type: ADME, organism-based; design: route oral, dose 50 mg/kg, time <=24; settings: in vivo; how it was run: as §1
[10] = Volume of distribution at steady state in CD-1 mouse at 10 mg/kg, iv and measured up to 24 hrs by LC/MS-MS analysis; type: ADME, organism-based; settings: in vivo; how it was run: as §2
[11] = Terminal half life in CD-1 mouse at 50 mg/kg, po and measured up to 24 hrs by LC/MS-MS analysis; type: ADME, organism-based; settings: in vivo
How it was run: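 Male CD1 mice, about 6–8 weeks old and 20–30 g, were dosed PO at 40 or 50 mg/kg in 0.1 M NaOH in PBS, pH 7–8.5, prepared the same day. Three mice per cohort. Plasma was spun at 4 °C, frozen at –75 °C and quantified by LC–MS/MS.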

[12] = Oral bioavailability in CD-1 mouse at 50 mg/kg and measured up to 24 hrs by LC/MS-MS analysis; type: ADME, organism-based; settings: in vivo; how it was run: as §1
[13] = AUClast in CD-1 mouse at 10 mg/kg, iv and measured up to 24 hrs by LC/MS-MS analysis; type: ADME, organism-based; design: route intravenous, dose 10 mg/kg, time <=24; settings: in vivo; how it was run: as §2
[14] = Terminal half life in CD-1 mouse at 10 mg/kg, iv and measured up to 24 hrs by LC/MS-MS analysis; type: ADME, organism-based; settings: in vivo; how it was run: as §2
Mus musculus [15] = assay: In vivo inhibition of LDH in human A673 cells xenografted athymic nude CrTac:NCr-Foxn1nu mouse assessed as reduction in tumor LDH activity at 50 mg/kg, iv after 6 hrs by UV-VIS spectrometric method relative to control; type: functional
How it was run: (§3)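 Female athymic nude mice carried SQ A673 flank xenografts (2 million cells) and received a single IV dose of 50 mg/kg in PBS-based vehicle. Four mice per time point were sacrificed at 1, 3, 6 and 24 h. Frozen tumor (10–50 mg) was pulverized and lysed in PBS pH 7.4 with 0.1% Triton X-100 on ice for 1 h. Cleared lysate (10–20 μg) was assayed with 10 mM pyruvate and 0.3 mM final NADH, reading NADH oxidation at 340 nm at 37 °C.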

Mus musculus [16] = assay: In vivo inhibition of LDH in human A673 cells xenografted athymic nude CrTac:NCr-Foxn1nu mouse assessed as reduction in tumor LDH activity at 50 mg/kg, iv after 1 hr by NADH-based UV-VIS spectrometric method relative to control; type: functional, organism-based; how it was run: as §3

IC50 [2] | IC50 [3] | IC50 [4] | inhibition [5] | inhibition (Sus scrofa) | IC50 [6] | Cmax [7] | Cmax [8] | AUClast [9] | Vdss [10] | beta t1/2 [11] | F [12] | AUClast [13] | beta t1/2 [14] | Compound | Kd [1] | IC50 (MIA PaCa-2) | IC50 (A673) | inhibition (Mus musculus [15]) | inhibition (Mus musculus [16])
168 nM | 432 nM | 450 nM | Active | inactive | 36 nM | 2280 ng/mL | 4570 ng/mL | 10170 ng·h/mL | 12.5 L/kg | 3.7 h | 89% | 2280 ng·h/mL | 5 h | Cc1ccc(C#Cc2cccc(-c3nn(-c4nc(C(=O)O)cs4)c(CC4CC4)c3Cc3ccc(S(N)(=O)=O)c(F)c3)c2)o1 | – | 296 nM | 285 nM | – | –
79 nM | 547 nM | 544 nM | Active | inactive | 47 nM | 1260 ng/mL | 4770 ng/mL | 13520 ng·h/mL | 10.3 L/kg | 10.7 h | 106% | 2320 ng·h/mL | 5.1 h | Cc1ccc(C#Cc2cc(-c3nn(-c4nc(C(=O)O)cs4)c(CC4CC4)c3Cc3ccc(S(N)(=O)=O)c(F)c3)ccc2F)o1 | – | – | – | – | –
126 nM | 321 nM | 405 nM | Active | inactive | 11 nM | – | – | – | – | – | – | – | – | C/C=C/c1cc(-c2nn(-c3nc(C(=O)O)cs3)c(CC3CC3)c2Cc2ccc(S(N)(=O)=O)c(F)c2)ccc1F | – | 528 nM | 614 nM | Active | Active
108 nM | 149 nM | 371 nM | Active | inactive | 74 nM | 1200 ng/mL | 6440 ng/mL | 9220 ng·h/mL | 13.3 L/kg | 3.1 h | 83% | 2810 ng·h/mL | 5.5 h | NS(=O)(=O)c1ccc(Cc2c(-c3ccc(F)c(/C=C/C4CCCC4)c3)nn(-c3nc(C(=O)O)cs3)c2CC2CC2)cc1F | – | 454 nM | 488 nM | Active | Active
170 nM | 1600 nM | 1320 nM | Active | inactive | 52 nM | 2030 ng/mL | 3320 ng/mL | 2650 ng·h/mL | 17.9 L/kg | 3.54 h | 39% | 1360 ng·h/mL | 4.9 h | Cc1cnc(C#Cc2cc(-c3nn(-c4nc(C(=O)O)cs4)c(CC4CC4)c3Cc3ccc(S(N)(=O)=O)c(F)c3)ccc2F)s1 | – | 909 nM | 803 nM | Active | Active
– | – | – | – | – | – | – | – | – | – | – | – | – | 0.85 h | NS(=O)(=O)c1ccc(Cc2c(-c3cccc(-c4ccccc4)c3)nn(-c3nc(C(=O)O)cs3)c2CC2CC2)cc1 | – | – | – | – | –
152 nM | 172 nM | 174 nM | Active | inactive | 117 nM | 6850 ng/mL | 58200 ng/mL | 20030 ng·h/mL | 1.47 L/kg | 3.7 h | 42% | 9600 ng·h/mL | 5.8 h | Cc1ccc(C#Cc2cccc(-c3nn(-c4nc(C(=O)O)cs4)c(CCC4CC4)c3Cc3ccc(S(N)(=O)=O)c(F)c3)c2)s1 | – | – | 187 nM | – | –
– | 867 nM | 937 nM | Active | inactive | 33 nM | 1820 ng/mL | 5500 ng/mL | 3440 ng·h/mL | 13.9 L/kg | 3.2 h | 38% | 1820 ng·h/mL | 5.75 h | Cc1ncc(C#Cc2cc(-c3nn(-c4nc(C(=O)O)cs4)c(CC4CC4)c3Cc3ccc(S(N)(=O)=O)c(F)c3)ccc2F)s1 | – | 488 nM | 569 nM | – | –
200 nM | 197 nM | 390 nM | Active | inactive | 202 nM | 4730 ng/mL | 35300 ng/mL | 12240 ng·h/mL | 2.5 L/kg | 3.2 h | 37% | 6650 ng·h/mL | 6.5 h | Cc1ccc(C#Cc2cc(-c3nn(-c4nc(C(=O)O)cs4)c(CCC4CC4)c3Cc3ccc(S(N)(=O)=O)c(F)c3)ccc2F)s1 | – | 226 nM | 218 nM | Active | Active
106 nM | 361 nM | 420 nM | Active | inactive | 24 nM | – | – | – | – | – | – | – | – | CCCC#Cc1cc(-c2nn(-c3nc(C(=O)O)cs3)c(CC3CC3)c2Cc2ccc(S(N)(=O)=O)c(F)c2)ccc1F | – | 746 nM | 833 nM | Active | Active
201 nM | 218 nM | 345 nM | Active | inactive | 137 nM | – | – | – | – | – | – | – | – | Cc1cc(C)c(C#Cc2cccc(-c3nn(-c4nc(C(=O)O)cs4)c(CC4CC4)c3Cc3ccc(S(N)(=O)=O)c(F)c3)c2)s1 | – | 533 nM | 528 nM | – | –
112 nM | 255 nM | 361 nM | Active | inactive | 59 nM | – | – | – | – | – | – | – | – | CC(C)(C)/C=C/c1cc(-c2nn(-c3nc(C(=O)O)cs3)c(CC3CC3)c2Cc2ccc(S(N)(=O)=O)c(F)c2)ccc1F | – | 1900 nM | 2260 nM | – | –
299 nM | 188 nM | 162 nM | Active | inactive | 487 nM | – | – | – | – | – | – | – | – | Cc1cc(C#Cc2cccc(-c3nn(-c4nc(C(=O)O)cs4)c(CCC4CC4)c3Cc3ccc(S(N)(=O)=O)c(F)c3)c2)c(C)s1 | – | 402 nM | 402 nM | – | –

Compound | IC50 [2] | IC50 [3] | IC50 [4] | inhibition [5] | inhibition (Sus scrofa) | IC50 [6] | Cmax [7] | Cmax [8] | AUClast [9] | Vdss [10] | beta t1/2 [11] | F [12] | AUClast [13] | beta t1/2 [14] | Kd [1] | IC50 (MIA PaCa-2) | IC50 (A673) | inhibition (Mus musculus [15]) | inhibition (Mus musculus [16])
NS(=O)(=O)c1ccc(Cc2c(-c3ccc(F)c(C#CC4CCCC4)c3)nn(-c3nc(C(=O)O)cs3)c2CC2CC2)cc1F | 112 nM | 333 nM | 509 nM | Active | inactive | 22 nM | – | – | – | – | – | – | – | – | 0.0193 nM | 314 nM | 100 nM | – | –
C#Cc1cc(-c2nn(-c3nc(C(=O)O)cs3)c(CC3CC3)c2Cc2ccc(S(N)(=O)=O)c(F)c2)ccc1F | 253 nM | 660 nM | 902 nM | Active | inactive | 9 nM | – | – | – | – | – | – | – | – | – | 4020 nM | 4350 nM | – | –
